The values below come from ChEMBL document CHEMBL1153592, “1,8-Naphthyridine-3-carboxamide derivatives with anticancer and anti-inflammatory activity” (Eur J Med Chem, 2009).

Structures are written as SMILES. Bounds are passed on as bounds.

One assay deals with PA-1. As to the kind of experiment: Cytotoxicity against human PA1 cells after 72 hrs by MTT assay. It counts as functional, cell-based. The following applies: PA-1, 72 h.
For a further assay, the system named is DU-145. As to the kind of experiment: Cytotoxicity against human DU145 cells after 72 hrs by MTT assay. Conditions: DU-145, 72 h; call rule not given here. It counts as functional, cell-based. For orientation: Formazan colour is commonly taken as a measure of viable cells.
Another assay deals with KB. As to the kind of experiment: Cytotoxicity against human KB cells after 72 hrs by MTT assay. In kind it is functional, cell-based.
The test system of the next assay is SW-620. Description: Cytotoxicity against human SW620 cells after 72 hrs by MTT assay. In kind it is functional, cell-based. The following applies: SW-620, 72 h.
The subject of the next assay is HBL-100. Description: Cytotoxicity against human HBL100 cells after 72 hrs by MTT assay. The following applies: HBL-100, 72 h. In kind it is functional, cell-based.
For a further assay, the system named is A549. As to the kind of experiment: Cytotoxicity against human A549 cells after 72 hrs by MTT assay. In kind it is functional, cell-based. The following applies: A549, 72 h.
Another assay concerns MIA PaCa-2. As to the kind of experiment: Cytotoxicity against human MIAPaCa2 cells after 72 hrs by MTT assay. It counts as functional, cell-based. The following applies: MIA PaCa-2, 72 h.
The next assay deals with K562. Description: Cytotoxicity against human K562 cells after 72 hrs by MTT assay. It counts as functional, cell-based. Conditions: K562, 72 h.
The next assay relates to ECV-304. As to the kind of experiment: Cytotoxicity against human ECV304 cells after 72 hrs by MTT assay. In kind it is functional, cell-based.
A short description of assay [1]: Cytotoxicity against mouse NIH/3T3 cells after 72 hrs by MTT assay. In kind it is cell-based, NIH3T3.
Assay [2] in a line: Antiinflammatory activity in C57BL/6 mouse DC assessed as inhibition of LPS-induced IL1-beta production at 1 ug/ml after 24 hrs by ELISA. In kind it is functional. The essentials:
(§1)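 Dendritic cells grown from femoral bone marrow of 8–12-week-old C57BL/6 mice in RPMI-1640 with 10% FBS and 20 ng/ml rmGM-CSF at 37 °C, 5% CO2. Day-6 immature DCs were stimulated with 10 ng/ml LPS plus compound for 24 h. Supernatant cytokine/chemokine measured by ELISA (pg/ml); % change = (B−A)/A×100, versus LPS-stimulated DCs alone.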

Assay [3] is described as follows: Antiinflammatory activity in C57BL/6 mouse DC assessed as inhibition of LPS-induced IL1-beta production at 0.1 ug/ml after 24 hrs by ELISA. In kind it is functional. The essentials: as §1
For orientation: ELISA stands for enzyme-linked immunosorbent assay.

Assay [4] can be described thus: Antiinflammatory activity in C57BL/6 mouse DC assessed as inhibition of LPS-induced IL-6 production at 1 ug/ml after 24 hrs by ELISA. It counts as functional. An outline of the steps: as §1
Assay [5] can be described thus: Antiinflammatory activity in C57BL/6 mouse DC assessed as inhibition of LPS-induced IL-6 production at 0.1 ug/ml after 24 hrs by ELISA. In kind it is functional. An outline of the steps: as §1
Setting [6] is: Homo sapiens, ECV-304, 72 h, read-out: IC50.
The mark [7] stands for this setting: Mus musculus, NIH3T3, 72 h, read-out: IC50.

What is called IC50 is the concentration needed to halve the response being measured. As for `C#CCn1cc(C(=O)NC(C(=O)Nc2ccccc2)c2ccccc2)c(=O)c2ccc(Cl)nc21` (centres undefined), the 50% inhibitory concentration (IC50) in the assay on PA-1 was above 10 µM; in the assay on DU-145, 1.7 µM; in the assay with KB, 2.1 µM; in the assay on SW-620 it was 2.2 µM; in the assay with HBL-100 it was 7.8 µM; in the assay with A549, above 10 µM. In addition, the IC50 in the assay with MIA PaCa-2 is 9.7 µM; with K562, 3.3 µM; in the assay with ECV-304 (setting [6]), above 10 µM; in [1] (nih3t3), “Not Active”. Further, the “inhibition (INH)” value in [2] worked out at 86.3%; in [3], 82%; in [4], 91.7%; in assay [5], 76.5%.

For `C#CCn1cc(C(=O)NC(C(=O)Nc2ccccc2)c2ccccc2)c(=O)c2cc(F)c(Cl)nc21` (centres undefined), the IC50 is 0.5 µM in the assay with PA-1; 0.6 µM in the assay on DU-145; 1.1 µM in the assay with KB; 1.4 µM in the assay on SW-620; above 10 µM in the assay on HBL-100; above 10 µM in the assay on A549. The IC50 with MIA PaCa-2 was above 10 µM; in the assay with K562, 5 µM; in the assay with ECV-304 (setting [6]), 9.1 µM; in assay [1] (nih3t3), “Not Active”. Also, the “inhibition (INH)” value in [2] was found to be 97%; in assay [3], 44.3%; in assay [4] it was 99.9%; in assay [5], 84.4%.

Consider `C#CCn1cc(C(=O)NC(C(=O)NC2CCCC2)c2ccccc2)c(=O)c2cccnc21` (centres undefined), for which the IC50 is above 10 µM with PA-1; above 10 µM with DU-145; 4.5 µM in the assay with KB; above 10 µM in the assay with SW-620; above 10 µM in the assay on HBL-100; above 10 µM in the assay with A549. Further, the IC50 in the assay with MIA PaCa-2 was above 10 µM; in the assay with K562, above 10 µM; in the assay with ECV-304 (setting [6]) it was above 10 µM; in assay [1] (nih3t3), “Not Active”.

`C#CCn1cc(C(=O)NC(C(=O)Nc2ccccc2)c2ccccc2)c(=O)c2cccnc21` (centres undefined): the IC50 in the assay with PA-1 is 8.9 µM; in the assay on DU-145, 8.8 µM; in the assay on KB it was 3 µM; with SW-620 it was above 10 µM; with HBL-100, above 10 µM; with A549, above 10 µM. For the same molecule, the IC50 in the assay on MIA PaCa-2 is above 10 µM; with K562, above 10 µM; with ECV-304 (setting [6]), above 10 µM; in [1] (nih3t3), “Not Active”. The “inhibition (INH)” value was determined as 64.6% in assay [2], 39.9% in assay [3], 79.3% in assay [4] and 79.3% in assay [5].

For the molecule `C#CCn1cc(C(=O)NC(C(=O)NC2CCCCC2)c2ccccc2)c(=O)c2cc(F)c(Cl)nc21` (centres undefined), the IC50 was 1.8 µM in the assay with PA-1; above 10 µM in the assay with DU-145; above 10 µM in the assay with KB; above 10 µM with SW-620; above 10 µM in the assay on HBL-100; above 10 µM with A549. Besides, the IC50 was above 10 µM in the assay with MIA PaCa-2, above 10 µM in the assay on K562, above 10 µM with ECV-304 (setting [6]) and 7.4 µM in assay [1] (setting [7]).

On to `C#CCn1cc(C(=O)NC(CC(=O)NC2CCCC2)c2ccccc2)c(=O)c2cc(F)c(Cl)nc21` (centres undefined), for which the IC50 is 0.68 µM with PA-1; above 10 µM in the assay with DU-145; 4.9 µM with KB; 2.1 µM in the assay on SW-620; 2 µM with HBL-100; 6.1 µM in the assay on A549. The IC50 with MIA PaCa-2 came out at 4.4 µM; in the assay with K562, 7.3 µM; in the assay with ECV-304 (setting [6]) it was 5.1 µM; in assay [1] (setting [7]), 2.4 µM. The “inhibition (INH)” value in assay [2] is recorded as 102%; in [3] it was 83.4%; in [4], 100%; in [5], 80.1%.

Consider `C#CCn1cc(C(=O)NC(CC(=O)Nc2ccccc2)c2ccccc2)c(=O)c2ccc(Cl)nc21` (centres undefined), for which the concentration for half-maximal inhibition (IC50) was 0.54 µM in the assay on PA-1; above 10 µM with DU-145; above 10 µM in the assay on KB; 2.9 µM with SW-620; 4 µM with HBL-100; above 10 µM in the assay with A549. The IC50 stood at 3 µM with MIA PaCa-2, 7.7 µM with K562, 4 µM in the assay with ECV-304 (setting [6]) and 4.4 µM in assay [1] (setting [7]). The “inhibition (INH)” value in [2] is reported as 99.4%; in [3], 28.3%; in assay [4] it was 75.4%; in assay [5] it was 69.5%.

In the case of `C#CCn1cc(C(=O)NC(CC(=O)Nc2ccccn2)c2ccccc2)c(=O)c2cc(F)c(Cl)nc21` (centres undefined), the half-inhibitory concentration (IC50) with PA-1 was above 10 µM; with DU-145, 2.1 µM; with KB, 2.3 µM; in the assay with SW-620, 2.3 µM; in the assay on HBL-100, above 10 µM; in the assay with A549 it was above 10 µM. In addition, the IC50 in the assay with MIA PaCa-2 is above 10 µM; in the assay on K562, above 10 µM; in the assay on ECV-304 (setting [6]), above 10 µM; in assay [1] (setting [7]), 4.2 µM. The “inhibition (INH)” value in assay [2] was 109.6%; in assay [3], 83.4%; in assay [4] it was 99.1%; in assay [5], 75.5%.

In the case of `C#CCn1cc(C(=O)NC(C(=O)NC2CCCC2)c2ccccc2)c(=O)c2cc(F)c(Cl)nc21` (centres undefined), the IC50 in the assay with PA-1 is 1.8 µM; in the assay with DU-145 it was 3.2 µM; in the assay on KB it was 3.5 µM; with SW-620 it was 3.4 µM; with HBL-100 it was 5.1 µM; in the assay with A549, above 10 µM. Moreover, the IC50 with MIA PaCa-2 was 1.7 µM; in the assay with K562, 5.9 µM; in the assay with ECV-304 (setting [6]) it was 3.2 µM; in assay [1] (setting [7]) it was 0.4 µM.

Consider `COc1cccc2c1C(=O)c1c(O)c3c(c(O)c1C2=O)C[C@@](O)(C(=O)CO)C[C@@H]3O[C@H]1C[C@H](N)[C@H](O)[C@H](C)O1` [DOXORUBICIN], for which the IC50 in the assay with PA-1 was 0.63 µM; with DU-145, 0.1 µM; in the assay on SW-620, 0.08 µM; in the assay on HBL-100 it was 0.24 µM; with MIA PaCa-2 it was 0.15 µM; in the assay with ECV-304 (ecv-304) it was “Not Active”. Also, the IC50 in [1] (setting [7]) is 0.39 µM.

As to `C#CCn1cc(C(=O)NC(CC(=O)NC2CCCC2)c2ccccc2)c(=O)c2ccc(Cl)nc21` (centres undefined), the IC50 in the assay with PA-1 is 1.1 µM; in the assay with DU-145, above 10 µM; in the assay with KB it was above 10 µM; in the assay on SW-620 it was 2.7 µM; in the assay with HBL-100, 3.2 µM; in the assay with A549, 9.5 µM. Also, the IC50 in the assay with MIA PaCa-2 is 2.4 µM; in the assay with K562, 6.8 µM; in the assay with ECV-304 (setting [6]), 7.8 µM; in assay [1] (setting [7]), 4.4 µM. For the same molecule, the “inhibition (INH)” value in assay [2] is 18.1%; in assay [3] it was 82%; in assay [4] it was 81.7%; in assay [5] it was 79.8%.

On to `C#CCn1cc(C(=O)NC(CC(=O)Nc2ccccn2)c2ccccc2)c(=O)c2ccc(Cl)nc21` (centres undefined), for which the IC50 with PA-1 was 1.7 µM; in the assay on DU-145, 4.9 µM; with KB, 5.2 µM; in the assay with SW-620, 2.9 µM; in the assay with HBL-100, above 10 µM; in the assay with A549, above 10 µM. The IC50 in the assay on MIA PaCa-2 is above 10 µM; in the assay with K562, 5.9 µM; in the assay on ECV-304 (setting [6]), above 10 µM; in assay [1] (nih3t3), “Not Active”. The “inhibition (INH)” value in assay [2] amounted to 82%; in assay [3] it was 57.3%; in [4], 82.9%; in [5] it was 78.2%.

Regarding `C#CCn1cc(C(=O)NC(CC(=O)NC2CCCCC2)c2ccccc2)c(=O)c2cc(F)c(Cl)nc21` (centres undefined), the IC50 is 2.3 µM in the assay on PA-1; 8.03 µM in the assay with DU-145; above 10 µM in the assay on KB; above 10 µM with SW-620; above 10 µM in the assay with HBL-100; above 10 µM in the assay on A549. Moreover, the IC50 in the assay on MIA PaCa-2 is 4.9 µM; in the assay on K562 it was 6.2 µM; with ECV-304 (setting [6]) it was 9.8 µM; in assay [1] (nih3t3), “Not Active”.
